Published values of several laboratories.
Each line is one published result; the experiments were not run side by side.
Target: Calcium/calmodulin-dependent protein kinase type IV (CAMK4, Homo sapiens, UniProt Q16566)
Residues used in one study (Q16566 1-473): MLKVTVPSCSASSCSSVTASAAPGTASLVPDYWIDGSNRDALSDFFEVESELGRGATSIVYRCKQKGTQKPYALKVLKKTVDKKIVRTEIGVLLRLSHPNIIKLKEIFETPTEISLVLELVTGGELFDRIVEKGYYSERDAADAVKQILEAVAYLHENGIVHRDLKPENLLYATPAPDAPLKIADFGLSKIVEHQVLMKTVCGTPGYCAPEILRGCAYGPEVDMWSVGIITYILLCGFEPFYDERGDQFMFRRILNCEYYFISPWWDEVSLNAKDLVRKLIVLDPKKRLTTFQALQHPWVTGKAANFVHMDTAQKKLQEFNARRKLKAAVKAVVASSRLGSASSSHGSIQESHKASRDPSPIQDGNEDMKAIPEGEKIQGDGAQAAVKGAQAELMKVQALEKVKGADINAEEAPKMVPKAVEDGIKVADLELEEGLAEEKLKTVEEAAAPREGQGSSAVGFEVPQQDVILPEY

Structure (SMILES) | effect on | action | technique | tested at | measurement | value
Cc1ccc(C(=O)Nc2ccc(CN3CCN(C)CC3)c(C(F)(F)F)c2)cc1C#Cc1cnc2cccnn12 | enzyme activity | inhibitor |  | 23.5 nM | remaining activity | 100%
CN(C)C1CCN(CC#Cc2nn(C3CCCC3)c3nc(NCc4ccccc4)ncc23)C1 (centres unmarked) | enzyme activity | inhibitor | FRET | 1 µM | inhibition | 7%
O=C(O)c1cc(-c2ccc(C3CCNCC3)cc2)c2ccc(-c3ccc(C(F)(F)F)cc3)cc2c1 | cell-free assay |  | competition with immobilised ligand | 1 µM | remaining binding | 100%
O=C(O)c1ccc2c3c1cccc3c(=O)n1c3ccccc3nc21 | cell-free assay |  |  | 0.5 µM | remaining signal | 101%
Cn1nc(C(=O)NCc2ccc(C(=O)O)cc2)cc1-c1ccc2[nH]ccc2c1 | cell-free assay |  | competition with immobilised ligand | 0.1 µM | remaining binding | 92%
Cc1ccc(Nc2nccc(N(C)c3ccc4c(C)n(C)nc4c3)n2)cc1S(N)(=O)=O | cell-free assay | inhibitor |  | 0.5 µM | remaining signal | 95.9%
CC(=O)c1c(NS(C)(=O)=O)c2cc(-c3ccc(Cl)cc3)c(-c3ccc(Cl)cc3Cl)nc2n(C)c1=O | cell-free assay |  | competition with immobilised ligand | 1 µM | remaining binding | 100%
Cc1ccc(NC(=O)c2ccc(C)c(C(F)(F)F)c2)cc1C#Cc1nn(C2CCC(O)CC2)c2ncnc(N)c12 (centres unmarked) | cell-free assay |  |  | 10 µM | remaining signal | 93%
CC(C)c1ccc(NC(=O)c2cccs2)c(-c2nc3ccccc3[nH]c2=O)c1 | enzyme activity | inhibitor |  | 1 µM | activity vs control | 116%
O=C(Nc1cnn(-c2csc(C(=O)NC3COC3)c2)c1)Nc1ccccc1Cl | enzyme activity | inhibitor |  | 5 µM | remaining activity | 114%
Cn1c2c(c3ccc(Cl)c(Cl)c31)C(C#N)C1(CCCCC1)NC2=O (racemic) | thermal stability |  | DSF | 10 µM | ΔTm | 0.7 °C
COc1cc2ncnc(Nc3ccc(Oc4ccccc4)c(C)c3C)c2cc1OC | enzyme activity | inhibitor |  | 1 µM | inhibition | -2%
Cn1c2c(c3ccc(Cl)c(Cl)c31)C(C#N)C1(CCOCC1)NC2=O (centres unmarked) | thermal stability |  | DSF | 10 µM | ΔTm | 0 °C
COc1cc2c(Nc3ccc(Br)cc3F)ncnc2cc1OCC1CCN(C)CC1 | cell-free assay |  |  | 0.5 µM | remaining signal | 101%
N#CC1c2c([nH]c3c(Cl)c(Cl)ccc23)C(=O)NC12CCCCC2 (racemic) | thermal stability |  | DSF | 10 µM | ΔTm | 0.6 °C
CS(=O)(=O)CCNCc1ccc(-c2ccc3ncnc(Nc4ccc(OCc5cccc(F)c5)c(Cl)c4)c3c2)o1 | cell-free assay |  |  | 0.5 µM | remaining signal | 107%

Structure (SMILES) | effect on | action | technique | tested at | measurement | value
CC(C)(O)[C@H]1CC[C@H](Nc2ccc3ncc(-c4cccc(C(F)(F)F)c4)n3n2)CC1 | enzyme activity | inhibitor |  | 1 µM | remaining activity | 107%
Cc1ccc(NC(=O)c2ccc(CN3CCN(C)CC3)cc2)cc1Nc1nc(-c2cccnc2)cs1 | cell-free assay |  |  | 0.5 µM | remaining signal | 98.6%
Cn1c2c(Cl)c(Cl)ccc2c2cc[nH]c(=O)c21 | thermal stability |  | DSF | 10 µM | ΔTm | 0.4 °C
O=C(NCCCC1CCCCC1)c1ccc(CNC(=O)c2cnn(-c3ccccc3)c2C(F)(F)F)cc1 | cell-free assay |  | competition with immobilised ligand | 0.1 µM | remaining binding | 100%
Cn1c2c(c3ccc(Cl)c(Cl)c31)C(C#N)C1(CCNCC1)NC2=O (racemic) | thermal stability |  | DSF | 10 µM | ΔTm | -0.1 °C
CCN(CC)c1ccc(C2=NNC(=O)CC2C)cc1[N+](=O)[O-] (centres unmarked) | enzyme activity | inhibitor |  | 10 µM | remaining activity | 102%
CCCOc1ccc(OC)c(F)c1C(=O)c1ccc(C(=O)N[C@@H]2CNC[C@H]2NC(=O)c2ccc3[nH]ncc3c2)cc1 | enzyme activity | inhibitor |  | 10 µM | remaining activity | 95%
CCN(CC)CCNC(=O)c1c(C)[nH]c(/C=C2\C(=O)Nc3ccc(F)cc32)c1C | enzyme activity | inhibitor |  | 10 µM | inhibition | 87%
CCc1ccccc1C(=O)Nc1n[nH]c2c(C)c(F)c(C3C(C#N)=C(C)N(C)C(C)=C3C#N)cc12 | cell-free assay |  | competition with immobilised ligand | 1 µM | remaining binding | 56%
CNC(=O)c1cc(Oc2ccc(NC(=O)Nc3ccc(Cl)c(C(F)(F)F)c3)cc2)ccn1 | enzyme activity | inhibitor |  | 10 µM | inhibition | 10%
O=C(O)[C@H]1[C@H](Cn2nnc3ccccc3c2=O)CC[C@@H]1C(=O)c1ccc(OCCC2CCOCC2)cc1 | cell-free assay |  | competition with immobilised ligand | 1 µM | remaining binding | 78%
Cc1sc(C(=O)NC2COC2)cc1-n1cc(NC(=O)Nc2c(F)cccc2Cl)cn1 | enzyme activity | inhibitor |  | 10 µM | remaining activity | 98.5%
Cn1c2c(Cl)c(Cl)ccc2c2cn[nH]c(=O)c21 | thermal stability |  | DSF | 10 µM | ΔTm | 0.1 °C
O=C(NS(=O)(=O)c1ccc(NCC2CCOCC2)c([N+](=O)[O-])c1)c1ccc(N2CCN(Cc3ccc(C(F)(F)F)cc3-c3ccc(Cl)cc3)CC2)cc1Oc1cnc2[nH]ccc2c1 | cell-free assay |  | competition with immobilised ligand | 1 µM | remaining binding | 100%
Cn1c2c(c3ccc(Cl)c(Cl)c31)C(C#N)C(C)(C)NC2=O (centres unmarked) | thermal stability |  | DSF | 10 µM | ΔTm | 0.1 °C
CN([C@@H]1CCc2c(CC(=O)O)c3ccccc3n2C1)S(=O)(=O)c1ccc(F)cc1 | cell-free assay |  | competition with immobilised ligand | 1 µM | remaining binding | 85%
